One assay relates to HEK293. The assay is described as follows: Cytotoxicity against HEK293 cells assessed as reduction in cell viability. It is filed as cell-based. Particulars: Homo sapiens. The method, boiled down:
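MTT viability assay on non-tumorigenic human kidney cells, run by the same protocol as the breast cancer line. Cells were seeded at […] per well in phenol-free DMEM with 5% FBS and left to adhere overnight. Compounds were given at 0.1–100 µM for 24 h, then MTT (5 mg/mL) for 4 h. Cells were lysed in 20% SDS/50% DMF and read at 550 nm (reference 630 nm). Mean ±SE of four independent experiments.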

Assay [1] in a line: Cytotoxicity against human MCF-7TN-R cells assessed as reduction in cell viability after 24 hrs by MTT assay. The class given is functional, cell-based. (Tetrazolium assays rely on reduction of a dye to a coloured formazan, in cell work by metabolically active cells.)

pIC50: −log10 of the molar value.

Regarding `CCCCCCCCCCCCCCNC(=O)[C@H](CO)/N=C/c1cccc(O)c1`, the pIC50 (usually −log10 of the IC50, conventionally taken in molar units) with HEK293 was 4.11; in assay [1], 4.49.

As to `CCCCCCCCCCCCCCNC(=O)[C@H](CO)/N=C/c1ccccc1O`, the pIC50 in the assay on HEK293 is 4.09; in assay [1], 4.72.

For `CCCCCCCCCCCCCCNC(=O)[C@H](CO)NCc1ccccc1[N+](=O)[O-]`, in assay [1], the pIC50 was 4.53.

Consider `CCCCCCCCCCCCCCNC(=O)[C@H](CO)NCc1ccccc1Cl`, for which the pIC50 in assay [1] is 4.36.

As for `CCCCCCCCCCCCCCNC(=O)[C@H](CO)/N=C/c1ccc(O)cc1`, the pIC50 in the assay with HEK293 is 4.14; in assay [1] it was 4.71.

Regarding `CCCCCCCCCCCCCCNC(=O)[C@H](CO)/N=C/c1ccccc1Cl`, the results for the pIC50 (with HEK293; in assay [1]) were 4.02 and 4.99, respectively.

As to `CCCCCCCCCCCCCCNC(=O)[C@H](CO)/N=C/c1ccc(OC)cc1`, the pIC50 in the assay with HEK293 is 4.09; in assay [1], 4.55.

With `CCCCCCCCCCCCCCNC(=O)[C@H](CO)/N=C/c1ccccc1OC`, the pIC50 with HEK293 is 4.10; in assay [1] it was 4.90.

With `CCCCCCCCCCCCCCNC(=O)[C@H](CO)NCc1ccccc1OC`, in assay [1], the pIC50 was 4.00.

With `CCCCCCCCCCCCCCNC(=O)[C@H](CO)NCc1ccccc1O`, in assay [1], the negative logarithm of the IC50 (pIC50) was 4.12.

As to `CCCCCCCCCCCCCCNC(=O)[C@H](CO)/N=C/c1ccc([N+](=O)[O-])cc1`, the pIC50 in the assay with HEK293 was 4.31; in assay [1], 3.66.

Turning to `CCCCCCCCCCCCCCNC(=O)[C@H](CO)/N=C/c1cccc([N+](=O)[O-])c1`, the pIC50 in the assay on HEK293 was 4.08; in assay [1], 3.98.

As to `CCCCCCCCCCCCCCNC(=O)[C@H](CO)/N=C/c1cccc(C)c1`, the pIC50 with HEK293 was 4.29; in assay [1], 4.08.

For `CCCCCCCCCCCCCCNC(=O)[C@H](CO)/N=C/c1ccccc1C`, the pIC50 in the assay with HEK293 was 4.09; in assay [1], 4.06.

Take `CCCCCCCCCCCCCCNC(=O)[C@H](CO)/N=C/c1ccc(C)cc1`: the pIC50 is 4.32 with HEK293 and 3.99 in assay [1].

In the case of `CCCCCCCCCCCCCCNC(=O)[C@H](CO)/N=C/c1ccc(Cl)cc1`, the pIC50 was 4.11 in the assay on HEK293 and 4.56 in assay [1].

For `CCCCCCCCCCCCCCNC(=O)[C@H](CO)/N=C/c1cccc(Cl)c1`, the pIC50 in the assay on HEK293 is 4.11; in assay [1], 4.62.

As to `CCCCCCCCCCCCCCNC(=O)[C@H](CO)/N=C/c1cccc(OC)c1`, the pIC50 in the assay with HEK293 was 4.11; in assay [1] it was 4.51.

Regarding `CCCCCCCCCCCCCCNC(=O)[C@H](CO)/N=C/c1ccccc1[N+](=O)[O-]`, the results for the pIC50 (in the assay on HEK293; in assay [1]) were 4.08 and 4.66, respectively.

As to `CCCCCCCCCCCCC/C=C/[C@@H](O)[C@H](CO)NC(=O)CCCCCCC`, in assay [1], the negative logarithm of the IC50 (pIC50) is 5.07.

With `CCCCCCCCCCCCCCNC(=O)[C@H](CO)/N=C/c1ccccc1`, in assay [1], the pIC50 is 5.12.

Source of the values: ChEMBL document CHEMBL1177667, “Novel anti-viability ceramide analogs: design, synthesis, and structure-activity relationship studies of substituted (S)-2-(benzylideneamino)-3-hydroxy-N-tetradecylpropanamides” (Bioorg Med Chem, 2010).
